# Experimental data published in ChEMBL document CHEMBL4368872, “Synthesis and anticonvulsant activity of phenoxyacetyl derivatives of amines, including aminoalkanols and amino acids” (Medchemcomm, 2018).
# Activity calls are given as the source filed them. No cut-off for these calls is given here.
# Tests used:
# [1] = Neurotoxicity in Sprague-Dawley rat at 30 mg/kg, po measured after 0.25 hrs by rotarod test; assay type: toxicity, organism-based; conditions: in vivo
# Outline: (§1)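 Rat neurotoxicity after i.p. or p.o. dosing was scored as animals impaired / animals tested at each time point. For p.o. dosing, TD50 was obtained by probit analysis.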
# [2] = tested on: Mus musculus; experiment: Anticonvulsant activity in CF-1 mouse model of maximal electroshock-induced seizure assessed as suppression of tonic hind limb extension at 300 mg/kg, ip measured at 0.5 hrs post dose; assay type: functional, organism-based
# Outline: (§2)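 Mice dosed i.p. and given maximal electroshock at 50 mA. Read-out is protection, reported as number protected / number tested at 0.25, 0.5, 1 and 4 h after dosing.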
# [3] = tested on: Rattus norvegicus; experiment: Anticonvulsant activity in Sprague-Dawley rat model of maximal electroshock-induced seizure assessed as suppression of tonic hind limb extension at 30 mg/kg, po measured at 2 hrs post dose; assay type: functional, organism-based
# Outline: (§3)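 Rats given 30 mg/kg p.o. and tested by maximal electroshock at 150 mA. Scored as number protected / number tested (4 per group) at 0.25, 0.5, 1, 2 and 4 h after dosing.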
# [4] = Neurotoxicity in Sprague-Dawley rat at 30 mg/kg, po measured after 1 hr by rotarod test; assay type: toxicity, organism-based; conditions: in vivo; outline: as §1
# [5] = tested on: Rattus norvegicus; experiment: Anticonvulsant activity in Sprague-Dawley rat model of maximal electroshock-induced seizure assessed as suppression of tonic hind limb extension at 30 mg/kg, po measured at 0.25 hrs post dose; assay type: functional, organism-based; outline: as §3
# [6] = Neurotoxicity in CF-1 mouse at 100 mg/kg, ip measured after 4 hrs by rotarod test; assay type: toxicity, organism-based; conditions: in vivo
# Outline: (§4)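 Mice dosed i.p. were placed on a 1 in. knurled rod turning at 6 rpm. Toxicity was scored as failure to keep balance for at least 1 min, i.e. falling off three or more times. Results are reported as animals showing toxicity / animals tested at each time point.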
# [7] = Neurotoxicity in CF-1 mouse at 30 mg/kg, ip measured after 4 hrs by rotarod test; assay type: toxicity, organism-based; conditions: in vivo; outline: as §4
# [8] = tested on: Mus musculus; experiment: Anticonvulsant activity in CF-1 mouse model of maximal electroshock-induced seizure assessed as suppression of tonic hind limb extension at 100 mg/kg, ip measured at 1 hr post dose; assay type: functional, organism-based; outline: as §2
# [9] = tested on: Mus musculus; experiment: Anticonvulsant activity in CF-1 mouse model of subcutaneous pentylenetetrazole-induced seizure assessed as reduction in convulsions at 300 mg/kg, ip measured at 4 hrs post dose; assay type: functional, organism-based
# Outline: (§5)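 Mice dosed i.p., then given pentylenetetrazole 85 mg/kg in 0.9% NaCl s.c. into the posterior midline of the neck. Seizures watched for at least 30 min. Scored as protected / tested at 0.5 and 4 h.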
# [10] = tested on: Mus musculus; experiment: Anticonvulsant activity in CF-1 mouse model of subcutaneous pentylenetetrazole-induced seizure assessed as reduction in convulsions at 30 mg/kg, ip measured at 4 hrs post dose; assay type: functional, organism-based; outline: as §5
# [11] = Neurotoxicity in Sprague-Dawley rat at 30 mg/kg, po measured after 2 hrs by rotarod test; assay type: toxicity, organism-based; conditions: in vivo; outline: as §1
# [12] = Neurotoxicity in Sprague-Dawley rat at 30 mg/kg, po measured after 0.5 hrs by rotarod test; assay type: toxicity, organism-based; conditions: in vivo; outline: as §1
# [13] = Neurotoxicity in CF-1 mouse at 30 mg/kg, ip measured after 0.5 hrs by rotarod test; assay type: toxicity, organism-based; conditions: in vivo; outline: as §4
# [14] = Neurotoxicity in CF-1 mouse at 100 mg/kg, ip measured after 0.5 hrs by rotarod test; assay type: toxicity, organism-based; conditions: in vivo; outline: as §4
# [15] = tested on: Mus musculus; experiment: Anticonvulsant activity in CF-1 mouse model of subcutaneous pentylenetetrazole-induced seizure assessed as reduction in convulsions at 300 mg/kg, ip measured at 0.5 hrs post dose; assay type: functional, organism-based; outline: as §5
# [16] = tested on: Mus musculus; experiment: Anticonvulsant activity in CF-1 mouse model of maximal electroshock-induced seizure assessed as suppression of tonic hind limb extension at 300 mg/kg, ip measured at 4 hrs post dose; assay type: functional, organism-based; outline: as §2
# [17] = tested on: Mus musculus; experiment: Anticonvulsant activity in CF-1 mouse model of subcutaneous pentylenetetrazole-induced seizure assessed as reduction in convulsions at 100 mg/kg, ip measured at 0.5 hrs post dose; assay type: functional, organism-based; outline: as §5
# [18] = tested on: Mus musculus; experiment: Anticonvulsant activity in CF-1 mouse model of maximal electroshock-induced seizure assessed as suppression of tonic hind limb extension at 100 mg/kg, ip measured at 0.5 hrs post dose; assay type: functional, organism-based; outline: as §2
# [19] = tested on: Rattus norvegicus; experiment: Anticonvulsant activity in Sprague-Dawley rat model of maximal electroshock-induced seizure assessed as suppression of tonic hind limb extension at 30 mg/kg, po measured at 1 hr post dose; assay type: functional, organism-based; outline: as §3
# [20] = tested on: Mus musculus; experiment: Anticonvulsant activity in CF-1 mouse model of maximal electroshock-induced seizure assessed as suppression of tonic hind limb extension at 100 mg/kg, ip measured at 4 hrs post dose; assay type: functional, organism-based; outline: as §2
# [21] = tested on: Mus musculus; experiment: Anticonvulsant activity in CF-1 mouse model of subcutaneous pentylenetetrazole-induced seizure assessed as reduction in convulsions at 30 mg/kg, ip measured at 0.5 hrs post dose; assay type: functional, organism-based; outline: as §5
# [22] = Neurotoxicity in CF-1 mouse at 100 mg/kg, ip measured after 1 hr by rotarod test; assay type: toxicity, organism-based; conditions: in vivo; outline: as §4
# [23] = Neurotoxicity in CF-1 mouse at 300 mg/kg, ip measured after 0.5 hrs by rotarod test; assay type: toxicity, organism-based; conditions: in vivo; outline: as §4
# [24] = tested on: Rattus norvegicus; experiment: Anticonvulsant activity in Sprague-Dawley rat model of maximal electroshock-induced seizure assessed as suppression of tonic hind limb extension at 30 mg/kg, po measured at 0.5 hrs post dose; assay type: functional, organism-based; outline: as §3
# [25] = tested on: Mus musculus; experiment: Anticonvulsant activity in CF-1 mouse model of maximal electroshock-induced seizure assessed as suppression of tonic hind limb extension at 30 mg/kg, ip measured at 4 hrs post dose; assay type: functional, organism-based; outline: as §2
# [26] = Neurotoxicity in Sprague-Dawley rat at 30 mg/kg, po measured after 4 hrs by rotarod test; assay type: toxicity, organism-based; conditions: in vivo; outline: as §1
# [27] = Neurotoxicity in CF-1 mouse at 300 mg/kg, ip measured after 4 hrs by rotarod test; assay type: toxicity, organism-based; conditions: in vivo; outline: as §4
# [28] = tested on: Mus musculus; experiment: Anticonvulsant activity in CF-1 mouse model of subcutaneous pentylenetetrazole-induced seizure assessed as reduction in convulsions at 100 mg/kg, ip measured at 4 hrs post dose; assay type: functional, organism-based; outline: as §5
# [29] = tested on: Mus musculus; experiment: Anticonvulsant activity in CF-1 mouse model of maximal electroshock-induced seizure assessed as suppression of tonic hind limb extension at 30 mg/kg, ip measured at 0.5 hrs post dose; assay type: functional, organism-based; outline: as §2
# [30] = tested on: Mus musculus; experiment: Anticonvulsant activity in CF-1 mouse assessed as protection against 44 mA current-induced seizure at 40 to 80 mg/kg, ip after 0.5 hrs by 6 Hz psychomotor test; assay type: functional
# [31] = Neurotoxicity in Sprague-Dawley rat at 100 mg/kg, ip measured after 2 hrs by rotarod test; assay type: toxicity, organism-based; conditions: Sprague-Dawley, in vivo; outline: as §1
# [32] = tested on: Mus musculus; experiment: Anticonvulsant activity in CF-1 mouse assessed as protection against 44 mA current-induced seizure at 30 mg/kg, ip after 0.5 hrs by 6 Hz psychomotor test; assay type: functional, organism-based
# Outline: (§6)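 Mice dosed i.p. (30, 100, 300 mg/kg; one line at 120 mg/kg read at 15 min). Corneal stimulation at 6 Hz, 44 mA for 3 s from a constant-current device induces a psychomotor seizure with stunned posture, forelimb automatisms, clonus, vibrissae twitching and Straub tail. Scored as number of animals protected / number tested (4 per group) at 0.5 and 2 h.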
# [33] = Neurotoxicity in CF-1 mouse at 100 mg/kg, ip measured after 2 hrs by rotarod test; assay type: toxicity, organism-based; conditions: in vivo; outline: as §4
# [34] = tested on: Mus musculus; experiment: Anticonvulsant activity in CF-1 mouse assessed as protection against 44 mA current-induced seizure at 30 mg/kg, ip after 2 hrs by 6 Hz psychomotor test; assay type: functional, organism-based; outline: as §6
# [35] = tested on: Mus musculus; experiment: Anticonvulsant activity in CF-1 mouse assessed as protection against 44 mA current-induced seizure at 100 mg/kg, ip after 2 hrs by 6 Hz psychomotor test; assay type: functional, organism-based; outline: as §6
# [36] = tested on: Mus musculus; experiment: Anticonvulsant activity in CF-1 mouse assessed as protection against 44 mA current-induced seizure at 100 mg/kg, ip after 0.5 hrs by 6 Hz psychomotor test; assay type: functional, organism-based; outline: as §6
# [37] = tested on: Mus musculus; experiment: Anticonvulsant activity in CF-1 mouse assessed as protection against 44 mA current-induced seizure at 300 mg/kg, ip after 0.5 hrs by 6 Hz psychomotor test; assay type: functional, organism-based; outline: as §6
# [38] = Neurotoxicity in CF-1 mouse at 300 mg/kg, ip measured after 2 hrs by rotarod test; assay type: toxicity, organism-based; conditions: in vivo; outline: as §4
# [39] = Neurotoxicity in CF-1 mouse at 30 mg/kg, ip measured after 2 hrs by rotarod test; assay type: toxicity, organism-based; conditions: in vivo; outline: as §4
# [40] = tested on: Mus musculus; experiment: Anticonvulsant activity in CF-1 mouse model of maximal electroshock-induced seizure assessed as suppression of tonic hind limb extension at 100 mg/kg, ip measured at 2 hrs post dose; assay type: functional, organism-based
# [41] = tested on: Mus musculus; experiment: Anticonvulsant activity in CF-1 mouse model of maximal electroshock-induced seizure assessed as suppression of tonic hind limb extension at 30 mg/kg, ip measured at 2 hrs post dose; assay type: functional, organism-based
# [42] = tested on: Mus musculus; experiment: Anticonvulsant activity in ip dosed CF-1 mouse model of subcutaneous pentylenetetrazole-induced seizure assessed as time required for reduction in convulsions; assay type: functional
# Outline: (§7)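 Mice given test compound i.p.; pentylenetetrazole 85 mg kg⁻¹ in 0.9% NaCl injected subcutaneously into posterior midline of neck. Seizures observed for at least 30 min. Protected = no fore and/or hind limb clonus, jaw chomping or vibrissae twitching (3 to 5 s). Screening doses 30, 100, 300 mg kg⁻¹; read at 0.25, 0.5, 1.0, 4.0 h; scored as protected/tested.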
# [43] = tested on: Mus musculus; experiment: Anticonvulsant activity in ip dosed CF-1 mouse model of subcutaneous pentylenetetrazole-induced seizure assessed as reduction in convulsions; assay type: functional; outline: as §7
# [44] = tested on: Mus musculus; experiment: Anticonvulsant activity in CF-1 mouse assessed as protection against 44 mA current-induced seizure at 300 mg/kg, ip after 2 hrs by 6 Hz psychomotor test; assay type: functional, organism-based; outline: as §6
smiles,measurement,setting,value
Cc1cccc(C)c1OCC(=O)NCC(C)O (configuration not stated),Activity,[1],Non-Toxic
same,Activity,[2],Active
same,Activity,[3],inactive
same,Activity,[4],Non-Toxic
same,Activity,[5],inactive
same,Activity,[6],Non-Toxic
same,Activity,[7],Non-Toxic
same,Activity,[8],inactive
same,Activity,[9],inactive
same,Activity,[10],inactive
same,Activity,[11],Non-Toxic
same,Activity,[12],Non-Toxic
same,Activity,[13],Non-Toxic
same,Activity,[14],Non-Toxic
same,Activity,[15],inactive
same,Activity,[16],inactive
same,Activity,[17],inactive
same,Activity,[18],inactive
same,Activity,[19],inactive
same,Activity,[20],inactive
same,Activity,[21],inactive
same,Activity,[22],Non-Toxic
same,Activity,[23],Toxic
same,Activity,[24],inactive
same,Activity,[25],inactive
same,Activity,[26],Non-Toxic
same,Activity,[27],Non-Toxic
same,Activity,[28],inactive
same,Activity,[29],inactive
NC(=O)N1c2ccccc2C=Cc2ccccc21 [CARBAMAZEPINE],%max,[30],75%
same,TD50 at 2 h,[31],364 mg/kg
Cc1cccc(C)c1OCC(=O)N[C@H]1CC[C@H](OC(=O)COc2c(C)cccc2C)CC1,Activity,[32],inactive
same,Activity,[2],inactive
same,Activity,[33],Non-Toxic
same,Activity,[34],inactive
same,Activity,[35],inactive
same,Activity,[36],inactive
same,Activity,[13],Non-Toxic
same,Activity,[14],Non-Toxic
same,Activity,[37],inactive
same,Activity,[38],Non-Toxic
same,Activity,[39],Non-Toxic
same,Activity,[23],Non-Toxic
same,Activity,[40],inactive
same,Activity,[41],inactive
same,Activity,[29],inactive
CC(=O)[C@H]1CC[C@H]2[C@@H]3CC[C@H]4C[C@H](O)CC[C@]4(C)[C@H]3CC[C@]12C [BREXANOLONE],Time,[42],0.17 h
same,ED50,[43],13.7 mg/kg
Cc1cccc(OCC(=O)N[C@H]2CC[C@H](O)CC2)c1C,Activity,[32],inactive
same,Activity,[2],Active
same,Activity,[33],Non-Toxic
same,Activity,[34],inactive
same,Activity,[35],inactive
same,Activity,[13],Non-Toxic
same,Activity,[14],Non-Toxic
same,Activity,[18],inactive
same,Activity,[38],Non-Toxic
same,Activity,[39],Non-Toxic
same,Activity,[44],Active
same,Activity,[40],inactive
same,Activity,[41],inactive
same,Activity,[29],inactive
